Data reported in ChEMBL document CHEMBL1123326, “Sequentially labile water-soluble prodrugs of alprazolam” (J Med Chem, 1986).

Tests used:
[1] = target: T1, GABA-A receptor; anion channel (Mus musculus) (UniProt Q8BHJ7+P26048+Q8QZW7+P50571+Q9R0Y8+P22723+A2AMW3+P62812+Q9JLF1+P26049+P22933+Q9D6F4+P63080+P27681+P16305); assay: Ex vivo inhibition of [3H]flunitrazepam binding to mouse GABA-A benzodiazepine receptor; assay type: functional
Outline: (§1)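 Mice dosed iv by tail vein (drugs in 0.9% NaCl, or 2% ethanol for parent; controls given vehicle); decapitated 30 min later (dose-response) or at 1, 3, 10, 30, 60 min (time course). Brain minus cerebellum homogenized in 50 vol 0.05 M Tris pH 7.4, 4 °C; incubated with ~0.77 nM [3H]flunitrazepam final, 30 min, 25 °C; GF/B filtration, scintillation counting. Mean of four measurements.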

[2] = target: T1, GABA-A receptor; anion channel (Mus musculus); assay: Ex vivo displacement of [3H]flunitrazepam from mouse GABA-A benzodiazepine receptor at 1 uM/kg iv dose; assay type: organism-based; outline: as §1
[3] = target: T1, GABA-A receptor; anion channel (Mus musculus); assay: Ex vivo displacement of [3H]flunitrazepam from mouse GABA-A benzodiazepine receptor at 3 uM/kg iv dose; assay type: organism-based; outline: as §1
[4] = target: T1, GABA-A receptor; anion channel (Mus musculus); assay: Ex vivo displacement of [3H]flunitrazepam from mouse GABA-A benzodiazepine receptor at 30 uM/kg iv dose (Range 5-10%); assay type: organism-based; outline: as §1
[5] = target: T1, GABA-A receptor; anion channel (Mus musculus); assay: Ex vivo displacement of [3H]flunitrazepam from mouse GABA-A benzodiazepine receptor at 10 uM/kg iv dose; assay type: organism-based; outline: as §1
[6] = Half-life period at 37 degrees C; assay type: ADME

| Structure (SMILES) | ED50 [1] | Control [2] | Control [3] | Control [4] | Control [5] | half-life [6] |
| --- | --- | --- | --- | --- | --- | --- |
| Cc1nnc2n1-c1ccc(Cl)cc1C(c1ccccc1)=NC2 | 2.9 µmol/kg |  |  |  |  |  |
| Cc1nnc(CNC(=O)CCCN)n1-c1ccc(Cl)cc1C(=O)c1ccccc1 | 320 µmol/kg | 80% | 51% | 10% | 20% |  |
| Cc1nnc(CNC(=O)CN)n1-c1ccc(Cl)cc1C(=O)c1ccccc1 | 9 µmol/kg | 65% | 50% |  | 3% | 4.33 h |
| Cc1nnc(CNC(=O)C(N)CC(C)C)n1-c1ccc(Cl)cc1C(=O)c1ccccc1 (configuration not stated) | 6 µmol/kg | 82% | 60% | 10% | 25% | 1 h |
